Reference: ChEMBL document CHEMBL3045505, “Antifungal activity of strawberry fruit volatile compounds against Colletotrichum acutatum” (2007)
Calls of active or inactive are those of the source. The calls are words filed in the database; no cut-off is given here.

Columns and labels:
Colletotrichum acutatum [1] = experiment: Antifungal activity against Colletotrichum acutatum assessed as inhibition of appressorium pigmentation at 25 degC measured after 4 to 24 hr; format: functional
Procedure, shortened: (§1)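 C. acutatum CECT 20240 conidia (PDA, 25 °C, continuous light, 7 days) as a 100 µL droplet of 5 × 10^5 conidia mL-1 on Parafilm-covered slides in sealed Petri dishes. Volatile applied to filter paper in the vapour phase at ≥4 doses, 0.13–1351.35 µL L-1, with water control. Incubated at 25 °C and scored microscopically at 4 and 24 h. Five dishes per dose, experiment run twice.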

Colletotrichum acutatum [2] = experiment: Antifungal activity against Colletotrichum acutatum assessed as inhibition of germination at 25 degC measured after 4 to 24 hr; format: functional; procedure, shortened: as §1
Colletotrichum acutatum [3] = experiment: Antifungal activity against Colletotrichum acutatum assessed as inhibition of mycelial growth at 25 degC measured after 8 days; format: functional
Procedure, shortened: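 A 5 mm PDA mycelial disc was placed in a sealed 74 mL dish holding 20 mL PDA. Volatile on filter paper under the lid at ≥6 doses, 33.78–1351.35 µL L-1, with extra doses for some compounds; water control. Colony diameter read after 8 days at 25 °C; five dishes per dose, run twice. MID, ID95 and ID50 from probit regression on log dose.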

Colletotrichum acutatum [4] = experiment: Antifungal activity against Colletotrichum acutatum assessed as inhibition of pore appressorial formation at 25 degC measured after 4 to 24 hr; format: functional; procedure, shortened: as §1
Colletotrichum acutatum [5] = experiment: Antifungal activity against Colletotrichum acutatum assessed as inhibition of microcyclic conidiation at 25 degC measured after 4 to 24 hr; format: functional; procedure, shortened: as §1
Colletotrichum acutatum [6] = experiment: Antifungal activity against Colletotrichum acutatum assessed as inhibition of appressorium formation at 25 degC measured after 4 to 24 hr; format: functional; procedure, shortened: as §1
Colletotrichum acutatum [7] = experiment: Antifungal activity against Colletotrichum acutatum inoculated in strawberry fruits assessed as fruit damaging at 10 ul/L measured after 7 days; format: functional
Procedure, shortened: (§2)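 Strawberry fruits (cv. Camarosa) at commercial maturity inoculated with 10^6 conidia mL-1. Filter paper carrying 4, 5, 10, 20 or 50 µL L-1 volatile placed next to the fruit; inoculated untreated fruit as control. Kept at 25 °C under continuous light; damage rated at 7 days (0 = intact, 1 = covered with mycelia). Eight replicates, mean ± SE.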

Colletotrichum acutatum [8] = experiment: Antifungal activity against Colletotrichum acutatum assessed as high disorganization of cell components at 33.78 ul/L by transmission electrol microscopy; format: functional, organism-based
Colletotrichum acutatum [9] = experiment: Antifungal activity against Colletotrichum acutatum inoculated in strawberry fruits assessed as fruit damaging at 5 ul/L measured after 7 days; format: functional, organism-based; procedure, shortened: as §2
Colletotrichum acutatum [10] = experiment: Antifungal activity against Colletotrichum acutatum assessed as disruption of cell wall at 33.78 ul/L by transmission electrol microscopy; format: functional, organism-based
Colletotrichum acutatum [11] = experiment: Antifungal activity against Colletotrichum acutatum inoculated in strawberry fruits assessed as fruit damaging at 4 ul/L measured after 7 days; format: functional, organism-based; procedure, shortened: as §2
Colletotrichum acutatum [12] = experiment: Antifungal activity against Colletotrichum acutatum inoculated in strawberry fruits assessed as fruit damaging at >=20 ul/L measured after 7 days; format: functional; procedure, shortened: as §2
Colletotrichum acutatum [13] = experiment: Antifungal activity against Colletotrichum acutatum assessed as disruption of plasma membrane at 33.78 ul/L by transmission electrol microscopy; format: functional, organism-based

SMILES	MID (Colletotrichum acutatum [1])	MID (Colletotrichum acutatum [2])	ID50 (Colletotrichum acutatum [3])	ID95 (Colletotrichum acutatum [3])	MID (Colletotrichum acutatum [3])	MID (Colletotrichum acutatum [4])	MID (Colletotrichum acutatum [5])	MID (Colletotrichum acutatum [6])	Activity (Colletotrichum acutatum [7])	Activity (Colletotrichum acutatum [8])	Activity (Colletotrichum acutatum [9])	Activity (Colletotrichum acutatum [10])	Activity (Colletotrichum acutatum [11])	Activity (Colletotrichum acutatum [12])	Activity (Colletotrichum acutatum [13])
CCCCCCOC(C)=O [HEXYL ACETATE]	337.84 uL/L	1351.35 uL/L	718.65 uL/L	5100.41 uL/L	6441.89 uL/L	337.84 uL/L	1351.35 uL/L	1351.35 uL/L	–	–	–	–	–	–	–
CCCCCC=O [HEXANAL]	6.76 uL/L	33.78 uL/L	151.35 uL/L	256.49 uL/L	272.16 uL/L	6.76 uL/L	33.78 uL/L	33.78 uL/L	–	–	–	–	–	–	–
CCC/C=C/COC(C)=O	135.13 uL/L	337.84 uL/L	221.62 uL/L	584.86 uL/L	651.35 uL/L	135.13 uL/L	337.84 uL/L	337.84 uL/L	–	–	–	–	–	–	–
CCCCCCO [1-HEXANOL]	33.78 uL/L	337.84 uL/L	151.35 uL/L	255.14 uL/L	270.27 uL/L	33.78 uL/L	337.84 uL/L	337.84 uL/L	–	–	–	–	–	–	–
CC/C=C\CCO [CIS-3-HEXENOL]	135.13 uL/L	337.84 uL/L	230.14 uL/L	595 uL/L	640.54 uL/L	135.13 uL/L	337.84 uL/L	337.84 uL/L	–	–	–	–	–	–	–
CCC/C=C/C=O	1.35 uL/L	6.76 uL/L	26.89 uL/L	32.97 uL/L	33.65 uL/L	1.35 uL/L	6.76 uL/L	6.76 uL/L	87.5%	Active	inactive	Active	inactive	100%	Active
CC/C=C\CCOC(C)=O [(Z)-hex-3-en-1-yl acetate]	135.13 uL/L	337.84 uL/L	503.11 uL/L	2063.11 uL/L	2476.35 uL/L	135.13 uL/L	337.84 uL/L	337.84 uL/L	–	–	–	–	–	–	–
CCC/C=C/CO	33.78 uL/L	135.13 uL/L	151.76 uL/L	253.78 uL/L	268.92 uL/L	33.78 uL/L	135.13 uL/L	33.78 uL/L	–	–	–	–	–	–	–
